Source: ChEMBL document CHEMBL3108772, “Discovery of Potent and Orally Active p53-MDM2 Inhibitors RO5353 and RO2468 for Potential Clinical Development” (ACS Med Chem Lett, 2014)
One block for each compound: values may come before it. The source made the active and inactive calls. The calls are words filed in the database; no cut-off is given here.

Columns and labels:
SJSA-1 [1] = experiment: Antitumor activity against human SJSA1 cells xenografted in nude mouse assessed as tumor regression at 6.25 mg/kg, po qd administered for 2 weeks; assay type: functional, organism-based; design: dose 6.25 mg/kg
[2] = Oral bioavailability in C57 mouse at 25 mg/kg; assay type: ADME, organism-based; conditions: in vivo
Procedure, shortened: (§1)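 Single-dose PK in male C57 mice, given orally (PO) or intravenously (IV). Plasma exposure (AUC normalized to dose, Cmax) was taken from the oral arms. Clearance and t1/2 were taken from the IV arms. F is oral bioavailability.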

[3] = Apparent terminal half life in C57 mouse at 0.64 mg/kg, iv; assay type: ADME, organism-based; design: dose 0.64 mg/kg, route intravenous; conditions: in vivo, read-out: betat1/2(app) (converted); procedure, shortened: as §1
[4] = Total plasma clearance in C57 mouse at 0.64 mg/kg, iv; assay type: ADME, organism-based; design: dose 0.64 mg/kg, route intravenous; procedure, shortened: as §1
[5] = Cmax in C57 mouse at 25 mg/kg, po; assay type: ADME, organism-based; design: dose 25 mg/kg, route oral; conditions: in vivo; procedure, shortened: as §1
Mus musculus [6] = experiment: AUC/dose in C57 mouse at 25 mg/kg, po; assay type: ADME, organism-based, Plasma; design: dose 25 mg/kg, route oral; conditions: in vivo; procedure, shortened: as §1
[7] = Intrinsic clearance in human liver microsomes at […] preincubated for 5 mins followed by NADPH addition by LC-MS/MS analysis; assay type: ADME; conditions: read-out: CLH
SW480 = experiment: Antiproliferative activity against human SW480 cells expressing p53 mutant by MTT assay
SJSA-1 [8] = experiment: Antiproliferative activity against human SJSA cells expressing wild-type p53 by MTT assay
RKO = experiment: Antiproliferative activity against human RKO cells expressing wild-type p53 by MTT assay; assay type: functional, cell-based
Procedure, shortened: (§2)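 MTT antiproliferation assay in human cancer lines: SJSA, HCT116 and RKO are wild-type p53; SW480 is mutant p53. IC50 came from one experiment run in duplicate.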

HCT-116 = experiment: Antiproliferative activity against human HCT116 cells expressing wild-type p53 by MTT assay; assay type: functional, cell-based; procedure, shortened: as §2
Mus musculus [9] = experiment: Toxicity in nude mouse xenografted with human SJSA1 cells assessed as body weight loss at 3 to 20 mg/kg, po qd administered for 2 weeks; assay type: organism-based, SJSA-1; design: dose 3-20 mg/kg, route oral; conditions: in vivo, 336 h
SJSA-1 [10] = experiment: Antitumor activity against human SJSA1 cells xenografted in nude mouse assessed as tumor growth inhibition at 3 mg/kg, po qd administered for 2 weeks; assay type: functional, organism-based; design: dose 3 mg/kg
SJSA-1 [11] = experiment: Antitumor activity against human SJSA1 cells xenografted in nude mouse assessed as tumor regression at 10 mg/kg, po qd administered for 2 weeks; assay type: functional, organism-based; design: dose 10 mg/kg
[12] = Oral bioavailability in C57 mouse at 5 mg/kg; assay type: ADME, organism-based; conditions: in vivo; procedure, shortened: as §1
[13] = Apparent terminal half life in C57 mouse at 2 mg/kg, iv; assay type: ADME, organism-based; design: dose 2 mg/kg, route intravenous; conditions: in vivo, read-out: betat1/2(app) (converted); procedure, shortened: as §1
[14] = Total plasma clearance in C57 mouse at 2 mg/kg, iv; assay type: ADME, organism-based; design: dose 2 mg/kg, route intravenous; procedure, shortened: as §1
[15] = Cmax in C57 mouse at 5 mg/kg, po; assay type: ADME, organism-based; design: dose 5 mg/kg, route oral; conditions: in vivo; procedure, shortened: as §1
Mus musculus [16] = experiment: AUC/dose in C57 mouse at 5 mg/kg, po; assay type: ADME, organism-based, Plasma; design: dose 5 mg/kg, route oral; conditions: in vivo; procedure, shortened: as §1
SJSA-1 [17] = experiment: Antiproliferative activity against human SJSA cells expressing wild-type p53 by MTT assay
[18] = Oral bioavailability in C57 mouse at 10 mg/kg; assay type: ADME, organism-based; conditions: in vivo; procedure, shortened: as §1
[19] = Apparent terminal half life in C57 mouse at 2.5 mg/kg, iv; assay type: ADME, organism-based; design: dose 2.5 mg/kg, route intravenous; conditions: in vivo, read-out: betat1/2(app) (converted); procedure, shortened: as §1
[20] = Total plasma clearance in C57 mouse at 2.5 mg/kg, iv; assay type: ADME, organism-based; design: dose 2.5 mg/kg, route intravenous; procedure, shortened: as §1
[21] = Cmax in C57 mouse at 10 mg/kg, po; assay type: ADME, organism-based; design: dose 10 mg/kg, route oral; conditions: in vivo; procedure, shortened: as §1
Mus musculus [22] = experiment: AUC/dose in C57 mouse at 10 mg/kg, po; assay type: ADME, organism-based, Plasma; design: dose 10 mg/kg, route oral; conditions: in vivo; procedure, shortened: as §1

- IC50 (SW480): 10700 nM
- IC50 (SJSA-1 [8]): 90 nM
Structure (SMILES): COc1cc(C(N)=O)ccc1NC(=O)[C@@H]1N[C@@H](CC(C)(C)C)[C@@]2(C(=O)Nc3nc(Cl)ncc32)[C@H]1c1cccc(Cl)c1F (racemic)

- bioavailability [12]: 46%
- half-life [13]: 3 h
- clearance [14]: 1.8 mL/min/kg
- Cmax [15]: 2100 ng/mL
- AUC/dose (Mus musculus [16]): 4.2 µg·h/mL/mg/kg
- CLint scaled [7]: 10.2 mL/min/kg
Structure (SMILES): COc1cc(C(N)=O)ccc1NC(=O)[C@@H]1N[C@@H](CC(C)(C)C)[C@@]2(C(=O)Nc3cc(Cl)ncc32)[C@H]1c1cccc(Cl)c1F
- Activity (RKO): Active
- Activity (HCT-116): Active
- Activity (Mus musculus [9]): Non-toxic
- TGI (SJSA-1 [10]): Active
- Activity (SJSA-1 [11]): Active
- Activity (SJSA-1 [17]): Active

- bioavailability [18]: 32%
- half-life [19]: 1.68 h
- clearance [20]: 68.6 mL/min/kg
- Cmax [21]: 300 ng/mL
- AUC/dose (Mus musculus [22]): 0.08 µg·h/mL/mg/kg
Structure (SMILES): COc1cc(C(=O)O)ccc1NC(=O)[C@@H]1N[C@@H](CC(C)(C)C)[C@@]2(C(=O)Nc3cc(Cl)sc32)[C@H]1c1cccc(Cl)c1F
- Activity (RKO): Active
- Activity (HCT-116): Active
- Activity (SJSA-1 [17]): Active

- IC50 (SW480): 5260 nM
- IC50 (SJSA-1 [8]): 67 nM
Structure (SMILES): COc1cc(C(N)=O)ccc1NC(=O)[C@@H]1N[C@@H](CC(C)(C)C)[C@@]2(C(=O)Nc3nc(Cl)ccc32)[C@H]1c1cccc(Cl)c1F (racemic)

- IC50 (SW480): 5900 nM
- IC50 (SJSA-1 [8]): 42 nM
Structure (SMILES): COc1cc(C(N)=O)ccc1NC(=O)[C@@H]1N[C@@H](CC(C)(C)C)[C@@]2(C(=O)Nc3cc(Cl)cnc32)[C@H]1c1cccc(Cl)c1F (racemic)

- IC50 (SW480): 13400 nM
- IC50 (SJSA-1 [8]): 2110 nM
Structure (SMILES): COc1cc(C(N)=O)ccc1NC(=O)[C@@H]1N[C@@H](CC(C)(C)C)[C@@]2(C(=O)Nc3ccncc32)[C@H]1c1cccc(Cl)c1F (racemic)

- IC50 (SW480): 15400 nM
- IC50 (SJSA-1 [8]): 45 nM
Structure (SMILES): COc1cc(C(=O)O)ccc1NC(=O)[C@@H]1N[C@@H](CC(C)(C)C)[C@@]2(C(=O)Nc3nc(Cl)ccc32)[C@H]1c1cccc(Cl)c1F (racemic)

- IC50 (SW480): > 30000 nM
- IC50 (SJSA-1 [8]): 43 nM
Structure (SMILES): COc1cc(C(=O)O)ccc1NC(=O)[C@@H]1N[C@@H](CC(C)(C)C)[C@@]2(C(=O)Nc3cc(Cl)ncc32)[C@H]1c1cccc(Cl)c1F (racemic)

- IC50 (SW480): > 30000 nM
- IC50 (SJSA-1 [8]): 100 nM
Structure (SMILES): COc1cc(C(=O)O)ccc1NC(=O)[C@@H]1N[C@@H](CC(C)(C)C)[C@@]2(C(=O)Nc3nc(Cl)ncc32)[C@H]1c1cccc(Cl)c1F (racemic)

- IC50 (SW480): 7870 nM
- IC50 (SJSA-1 [8]): 11 nM
Structure (SMILES): COc1cc(C(N)=O)ccc1NC(=O)C1NC(CC(C)(C)C)C2(C(=O)Nc3cc(Cl)sc32)C1c1cccc(Cl)c1F (racemic)

Further lines, the compound ahead of its results:

Structure (SMILES): COc1cc(C(N)=O)ccc1NC(=O)[C@@H]1N[C@@H](CC(C)(C)C)[C@@]2(C(=O)Nc3cc(Cl)ccc32)[C@H]1c1cccc(Cl)c1F
- Activity (SJSA-1 [1]): Active
- bioavailability [2]: 92%
- half-life [3]: 7.1 h
- clearance [4]: 5.8 mL/min/kg
- Cmax [5]: 5800 ng/mL
- AUC/dose (Mus musculus [6]): 3.7 µg·h/mL/mg/kg
- CLint scaled [7]: 7.5 mL/min/kg
- IC50 (SW480): 5190 nM
- IC50 (SJSA-1 [8]): 13 nM

Structure (SMILES): COc1cc(C(N)=O)ccc1NC(=O)C1NC(CC(C)(C)C)C2(C(=O)Nc3cc(Cl)ncc32)C1c1cccc(Cl)c1F (racemic)
- IC50 (SW480): 12800 nM
- IC50 (SJSA-1 [8]): 14 nM

Structure (SMILES): COc1cc(C(=O)O)ccc1NC(=O)[C@@H]1N[C@@H](CC(C)(C)C)[C@@]2(C(=O)Nc3ncccc32)[C@H]1c1cccc(Cl)c1F (racemic)
- IC50 (SW480): > 30000 nM
- IC50 (SJSA-1 [8]): 1370 nM

Structure (SMILES): COc1cc(C(=O)O)ccc1NC(=O)[C@@H]1N[C@@H](CC(C)(C)C)[C@@]2(C(=O)Nc3ccncc32)[C@H]1c1cccc(Cl)c1F (racemic)
- IC50 (SW480): > 30000 nM
- IC50 (SJSA-1 [8]): 22700 nM

Structure (SMILES): COc1cc(C(N)=O)ccc1NC(=O)[C@@H]1N[C@@H](CC(C)(C)C)[C@@]2(C(=O)Nc3cc(Cl)sc32)[C@H]1c1cccc(Cl)c1F
- Activity (RKO): Active
- Activity (HCT-116): Active
- Activity (Mus musculus [9]): Non-toxic
- TGI (SJSA-1 [10]): Active
- Activity (SJSA-1 [11]): Active
- bioavailability [18]: 92%
- half-life [19]: 3 h
- clearance [20]: 9.9 mL/min/kg
- Cmax [21]: 1300 ng/mL
- AUC/dose (Mus musculus [22]): 1.5 µg·h/mL/mg/kg
- CLint scaled [7]: 2 mL/min/kg
- Activity (SJSA-1 [17]): Active

Structure (SMILES): COc1cc(C(=O)O)ccc1NC(=O)[C@@H]1N[C@@H](CC(C)(C)C)[C@@]2(C(=O)Nc3cc(Cl)cnc32)[C@H]1c1cccc(Cl)c1F (racemic)
- IC50 (SW480): > 30000 nM
- IC50 (SJSA-1 [8]): 61 nM

Structure (SMILES): COc1cc(C(=O)O)ccc1NC(=O)C1NC(CC(C)(C)C)C2(C(=O)Nc3cc(Cl)sc32)C1c1cccc(Cl)c1F (racemic)
- IC50 (SW480): 29300 nM
- IC50 (SJSA-1 [8]): 9 nM
